Assay [1] deals with Bromodomain-containing protein 4 (Homo sapiens, UniProt O60885). Nature of the assay: Inhibition of recombinant human His-tagged BRD4 bromodomain 1/2 (2 to 1362 residues) expressed in […] insect cells using biotinylated H4(1 to 21)K5/8/12/16Ac peptide as substrate preincubated for 30 mins followed by substrate addition and measured after 30 mins by Alpha screen assay. In general terms: In Alpha technology, singlet oxygen from a donor bead excites a nearby acceptor bead.

Assay [2] has as its system A549. The experiment in a line: Antiproliferative activity against human A549 cells incubated for 48 hrs by MTT assay. In kind it is functional, cell-based. As to conditions: A549, 48 h. The method in brief: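 Cells kept in DMEM or RPMI 1640 with 10% FBS at 37 °C, 5% CO2. MTT added for 4 h at 37 °C, formazan dissolved in DMSO, OD read at 570 nm. Survival % taken relative to blank and control wells. Triplicate runs; IC50 from curve fit.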

For orientation: IC50 means the concentration that inhibits the measured activity by half.

In the case of `N#Cc1cccc(S(=O)(=O)Nc2ccc3[nH]c(=O)c4ccccc4c3c2)c1`, the IC50 in assay [1] came out at 1.79 µM.
Same read-out and setting: then `O=c1[nH]c2ccc(NS(=O)(=O)c3ccc4c(c3)CCO4)cc2c2ccccc12`, with 13.1 µM; and `O=c1[nH]c2ccc(NS(=O)(=O)c3ccc4ccccc4c3)cc2c2ccccc12`, with 7.23 µM.
The same measure, in the same setting: then `O=c1[nH]c2ccc(NS(=O)(=O)c3ccccc3)cc2c2ccccc12`, with 1.64 µM; and `O=C(Nc1ccc2[nH]c(=O)c3ccccc3c2c1)Oc1ccccc1`, with 6.02 µM; and `CC(C)(C)c1ccc(S(=O)(=O)Nc2ccc3[nH]c(=O)c4ccccc4c3c2)cc1`, with 1.13 µM.
Same read-out and setting: then `COc1ccc(S(=O)(=O)Nc2ccc3[nH]c(=O)c4ccccc4c3c2)cc1`, with 1.32 µM; and `O=c1[nH]c2ccc(NS(=O)(=O)c3cccc(Cl)c3)cc2c2ccccc12`, with 0.79 µM.
For `O=c1[nH]c2ccc(NS(=O)(=O)C3CCCCC3)cc2c2ccccc12`, the IC50 in assay [1] was found to be 5.92 µM.
Take `COc1ccccc1S(=O)(=O)Nc1ccc2[nH]c(=O)c3ccccc3c2c1`: the IC50 in assay [1] amounted to 0.48 µM.
Still for that read-out and setting: the result for `O=C(Nc1ccccc1)Nc1ccc2[nH]c(=O)c3ccccc3c2c1` reads 9.93 µM.
For the compound `O=c1[nH]c2ccc(NS(=O)(=O)c3ccc(Cl)cc3)cc2c2ccccc12`, the IC50 in assay [1] came to 0.85 µM.
Regarding `CCCCS(=O)(=O)Nc1ccc2[nH]c(=O)c3ccccc3c2c1`, in assay [1], the IC50 came to 5.54 µM.
Same read-out and setting: the result for `O=c1[nH]c2ccc(NS(=O)(=O)c3cccs3)cc2c2ccccc12` reads 6.74 µM.
On to `COc1cc(Cl)ccc1S(=O)(=O)Nc1ccc2oc(=O)ccc2c1`, for which the concentration for half-maximal inhibition (IC50) came to 0.93 µM in assay [1] and 4.63 µM in assay [2].
Consider `O=c1[nH]c2ccc(NS(=O)(=O)c3ccccc3Cl)cc2c2ccccc12`, for which, in assay [1], the IC50 stood at 1.25 µM.
The same measure, in the same setting: the result for `O=c1[nH]c2ccc(NS(=O)(=O)Cc3ccccc3)cc2c2ccccc12` reads 5.17 µM.
As for `O=C(Nc1ccc2[nH]c(=O)c3ccccc3c2c1)c1ccccc1`, in assay [1], the concentration for half-maximal inhibition (IC50) was found to be 18.6 µM.
Regarding `O=c1[nH]c2ccc(NS(=O)(=O)C3CCCC3)cc2c2ccccc12`, the IC50 in assay [1] amounted to 6.17 µM.
Still for that read-out and setting: the result for `CCCS(=O)(=O)Nc1ccc2[nH]c(=O)c3ccccc3c2c1` reads 6.71 µM.

The values above are taken from ChEMBL document CHEMBL4351018, “Novel phenanthridin-6(5H)-one derivatives as potent and selective BET bromodomain inhibitors: Rational design, synthesis and biological evaluation” (Eur J Med Chem, 2019).
